Type in all cases: functional, cell-based
Assay [1] can be described thus: Cytotoxicity against KB-3-1 cells after 68 hrs by MTT assay. The following applies: Homo sapiens, KB 3-1, 68 h. Summed up: (§1)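 Human epidermoid carcinoma KB-3-1 (parental) and sublines: KB/MRP1 (MRP1 cDNA-transfected), KB-CV60 (kept in 1 μg/mL cepharanthine + 60 ng/mL vincristine), KB-C2 (kept in 2 μg/mL colchicine). DMEM with 10% bovine serum, 37 °C, 5% CO₂. Seeded at 4×10^4 (KB-3-1), 5×10^4 (KB/MRP1) or 7.5×10^4 cells/mL (KB-CV60, KB-C2). Compound dilution series for 68 h, then MTT 4 h. Formazan dissolved in DMSO, A570. IC50 from survival curves by the Bliss method.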

Assay [2] relates to KB 3-1. Put plainly: Reversal of P-gp-mediated multidrug resistance to Cytotoxicity of colchicine against human KB-3-1 cells at 5 uM after 68 hrs by MTT assay. The following applies: KB 3-1, 68 h. The method, boiled down:
(§2)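 KB-3-1 seeded at 4×10^4 cells/mL, KB-C2 at 7.5×10^4 cells/mL (KB-C2 kept in 2 μg/mL colchicine). MTT added for 4 h, DMSO solubilization, A570. IC50 by the Bliss method. Fold-resistance = IC50 / colchicine IC50 in KB-3-1. Mean ± SD, three independent experiments in triplicate.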

Assay [3] is described as follows: Cytotoxicity against KB-CV60 cells expressing MRP1 after 68 hrs by MTT assay. The note with it: Homo sapiens, KB-CV60, 68 h. The method, boiled down: as §1
Assay [4] is described as follows: Cytotoxicity against KB-C2 cells overexpressing P-gp after 68 hrs by MTT assay. The following applies: Homo sapiens, KB-C2, 68 h. The method, boiled down: as §1
Assay [5] concerns KB. The assay can be described thus: Cytotoxicity against KB cells expressing MRP1 after 68 hrs by MTT assay. The note with it: Homo sapiens. The method, boiled down:
as §1

The nature of assay [6]: Reversal of P-gp-mediated multidrug resistance to Cytotoxicity of colchicine against human KB-C2 cells at 5 uM after 68 hrs by MTT assay. The note with it: KB-C2, 68 h. The method, boiled down:
as §2

The text below walks through data of ChEMBL document CHEMBL1143668, “Reversal of P-glycoprotein-mediated multidrug resistance by sipholane triterpenoids” (J Nat Prod, 2007).

SMILES strings stand for the structures.

For the compound `CC1(C)C(CC[C@@H]2[C@@]3(C)CC[C@@H](O)C(C)(C)O[C@@H]3CC[C@]2(C)O)C(C=O)=CCC2C1CC[C@@]2(C)O` (stereo partly drawn), the IC50 in assay [1] is over 50 µM; in assay [2], 5 nM; in assay [3] it was over 50 µM; in assay [4], over 50 µM; in assay [5] it was over 50 µM; in assay [6], 2850 nM.

For `CC1(C)O[C@@H]2CC[C@](C)(O)[C@H](CCC3C(C=O)=CCC4C(CC[C@@]4(C)O)C3(C)C)[C@@]2(C)CCC1=O` (stereo partly drawn), the IC50 is over 50 µM in assay [1]; 5.6 nM in assay [2]; over 50 µM in assay [3]; over 50 µM in assay [4]; over 50 µM in assay [5]; 6320 nM in assay [6].

In the case of `CC1(C)O[C@@H]2CC[C@](C)(O)[C@H](CCC3C(CO)=CCC4C(CC[C@@]4(C)O)C3(C)C)[C@@]2(C)CCC1=O` (stereo partly drawn), the IC50 in assay [1] was over 50 µM; in assay [2], 6.3 nM; in assay [3], over 50 µM; in assay [4] it was over 50 µM; in assay [5], over 50 µM; in assay [6] it was 6000 nM.

Regarding `CC1(C)C(CC[C@@H]2[C@@]3(C)CC[C@@H](O)C(C)(C)O[C@@H]3CC[C@]2(C)O)C(CO)=CCC2C1CC[C@@]2(C)O` (stereo partly drawn) [28-HYDROXYSIPHOLENOL A], the IC50 in assay [1] was over 50 µM; in assay [2], 5.9 nM; in assay [3] it was over 50 µM; in assay [4], over 50 µM; in assay [5], over 50 µM; in assay [6], 5070 nM.

As for `CC1=CCC2C(CC[C@@]2(C)O)C(C)(C)C1CC[C@@H]1[C@@]2(C)CC[C@@H](O)C(C)(C)O[C@@H]2CC[C@]1(C)O` (stereo partly drawn) [SIPHOLENOL A], the IC50 in assay [1] was over 50 µM; in assay [2] it was 5 nM; in assay [3] it was over 50 µM; in assay [4], over 50 µM; in assay [5] it was over 50 µM; in assay [6], 210 nM.

On to `CC1(C)O[C@@H]2CC[C@](C)(O)[C@H](CC[C@@]34O[C@]3(C)[C@H](O)CC3C(CC[C@@]3(C)O)C4(C)C)[C@@]2(C)CC[C@H]1O` (stereo partly drawn) [SIPHOLENOL I], for which the IC50 in assay [1] is over 50 µM; in assay [2], 8.6 nM; in assay [3] it was over 50 µM; in assay [4], over 50 µM; in assay [5], over 50 µM; in assay [6] it was 2870 nM.

For the compound `CC1=CCC2C(CC[C@@]2(C)O)C(C)(C)C1CC[C@@H]1[C@@]2(C)CCC(=O)C(C)(C)O[C@@H]2CC[C@]1(C)O` (stereo partly drawn) [SIPHOLENONE A], the IC50 is over 50 µM in assay [1]; 5.2 nM in assay [2]; over 50 µM in assay [3]; over 50 µM in assay [4]; over 50 µM in assay [5]; 930 nM in assay [6].

Turning to `CC1=C(CC[C@@H]2[C@@]3(C)CC[C@@H](O)C(C)(C)O[C@@H]3CC[C@]2(C)O)[C@](C)(C/C=C/C(C)(C)O)[C@H](O)CC1` [SIPHONELLINOL C], the half-maximal inhibitory concentration (IC50) in assay [1] was over 50 µM; in assay [2], 7.8 nM; in assay [3] it was over 50 µM; in assay [4] it was over 50 µM; in assay [5], over 50 µM; in assay [6] it was 1480 nM.
